Experimental data reported in ChEMBL document CHEMBL1146375, “Synthetic studies on novel benzimidazolopeptides with antimicrobial, cytotoxic and anthelmintic potential” (2007).
In brackets after ≈: the same amount, converted by molar mass. Residues, ends and D or L forms follow the SMILES beside them. *: point of attachment. X2 = O=C(c1cc(-c2nc3ccc([N+](=O)[O-])cc3[nH]2)ccc1O)*

Assays:
Staphylococcus aureus [1] = test: Antibacterial activity against Staphylococcus aureus NCIM 2079 after 18 hrs by disc diffusion method; assay type: functional
Procedure, shortened: (§1)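 Modified Kirby-Bauer disc diffusion. Plates inoculated with spore suspension (about 6 × 10⁴ spores mL^-1). Sterile 6 mm paper discs carried test samples at 10 mg mL^-1; ciprofloxacin disc as reference, DMF disc as negative control. Plates held 18 h at 37 °C. Inhibition zone diameters (mm) averaged over triplicate sets.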

Pontoscolex corethrurus [2] = test: Anthelmintic activity against Pontoscolex corethrurus ICARBC 408 assessed as mean paralyzing time; assay type: functional
Procedure, shortened: (§2)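 Earthworms exposed to test suspensions at 2 mg mL^-1 (0.2% w/v), made by triturating compound with Tween 80 (0.5%) and distilled water, then mechanically stirred 30 min. Mebendazole suspension prepared alike as reference. Paralysis and death times recorded; death confirmed by no movement in 50 °C water. Means from triplicate sets.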

Staphylococcus aureus [3] = test: Antibacterial activity against Staphylococcus aureus NCIM 2079 after 18 hrs by tube dilution method; assay type: functional; conditions: NCIM 2079, 18 h
Procedure, shortened: (§3)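 Tube dilution MIC. Stock diluted in sterile broth to seven concentrations from 200 to 3.1 […]. Each tube inoculated with one loopful of test bacterium and incubated 18 h at 37 °C. MIC read from presence or absence of growth.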

Escherichia coli [4] = test: Antibacterial activity against Escherichia coli NCIM 2065 after 18 hrs by tube dilution method; assay type: functional; conditions: NCIM 2065, 18 h
[5] = Growth inhibition of DLA cells at 31.25 ug/mL after 3 hrs; assay type: functional; conditions: Mus musculus
Procedure, shortened: (§4)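 DLA and EAC cells passaged intraperitoneally in albino mice, harvested after 15–20 days and adjusted to 1 × 10⁶ cells/mL. Dilutions in Dulbecco's medium (500–31.25, some down to 3.91 µg/mL; 5-FU reference) mixed 1:1 with cells and held 3 h at 37 °C. Trypan blue exclusion gave % growth inhibition; CTC50 by graphical extrapolation.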

[6] = Growth inhibition of DLA cells after 3 hrs; assay type: functional; conditions: Mus musculus; procedure, shortened: as §4
Pseudomonas aeruginosa [7] = test: Antibacterial activity against Pseudomonas aeruginosa NCIM 2034 after 18 hrs by tube dilution method; assay type: functional; conditions: NCIM 2034, 18 h; procedure, shortened: as §3
Bacillus subtilis [8] = test: Antibacterial activity against Bacillus subtilis NCIM 2063 after 18 hrs by disc diffusion method; assay type: functional; procedure, shortened: as §1
Pontoscolex corethrurus [9] = test: Anthelmintic activity against Pontoscolex corethrurus ICARBC 408 assessed as mean death time; assay type: functional
Procedure, shortened: (§5)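 Earthworms exposed to test suspensions at 2 mg mL−1, prepared by triturating compound with Tween 80 (0.5%) and distilled water, stirring 30 min, then diluting to 0.2% w/v. Mebendazole suspension was made the same way. Death was confirmed by moving worms into 50 °C warm water and looking for movement. Mean death time (min) taken from triplicate sets.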

Eudrilus [10] = test: Anthelmintic activity against Eudrilus sp. assessed as mean paralyzing time; assay type: functional; procedure, shortened: as §2
Microsporum audouinii [11] = test: Antifungal activity against Microsporum audouinii MUCC 545 after 48 hrs by disc diffusion method; assay type: functional
Procedure, shortened: (§6)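 Agar well diffusion on plates inoculated with spore suspension in normal saline from cultures on Sabouraud's broth. Wells punched and loaded with test samples or griseofulvin at 10 mg mL^-1, with DMSO as negative control. Incubated 48 h at 37 °C.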

Aspergillus niger = test: Antifungal activity against Aspergillus niger MUCC 177 after 48 hrs by disc diffusion method; assay type: functional; procedure, shortened: as §6
[12] = Growth inhibition of EAC cells at 62.5 ug/mL after 3 hrs; assay type: functional; conditions: Mus musculus, Ehrlich; procedure, shortened: as §4
Escherichia coli [13] = test: Antibacterial activity against Escherichia coli NCIM 2065 after 18 hrs by disc diffusion method; assay type: functional; procedure, shortened: as §1
[14] = Anthelmintic activity against Megascoplex konkanensis ICARBC 211 assessed as mean paralyzing time; assay type: functional; procedure, shortened: as §2
[15] = Growth inhibition of EAC cells at 500 ug/mL after 3 hrs; assay type: functional; conditions: Mus musculus, Ehrlich; procedure, shortened: as §4
[16] = Growth inhibition of EAC cells at 31.25 ug/mL after 3 hrs; assay type: functional; conditions: Mus musculus, Ehrlich; procedure, shortened: as §4
[17] = Growth inhibition of DLA cells at 62.5 ug/mL after 3 hrs; assay type: functional; conditions: Mus musculus; procedure, shortened: as §4
Pseudomonas aeruginosa [18] = test: Antibacterial activity against Pseudomonas aeruginosa NCIM 2034 after 18 hrs by disc diffusion method; assay type: functional; procedure, shortened: as §1
Microsporum audouinii [19] = test: Antifungal activity against Microsporum audouinii MUCC 545 after 48 hrs by tube dilution method; assay type: functional
Procedure, shortened: (§7)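 Tube dilution MIC as for bacteria (seven concentrations, 200–3.1 […]), with DMSO in place of DMF. Tubes inoculated with fungal culture and incubated 48 h at 37 °C. MIC read from presence or absence of growth.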

[20] = Growth inhibition of EAC cells at 125 ug/mL after 3 hrs; assay type: functional; conditions: Mus musculus, Ehrlich; procedure, shortened: as §4
Trichophyton benhamiae [21] = test: Antifungal activity against Trichophyton mentagrophytes MUCC 665 after 48 hrs by tube dilution method; assay type: functional, Arthroderma benhamiae; procedure, shortened: as §7
Candida albicans [22] = test: Antifungal activity against Candida albicans MUCC 29 after 48 hrs by tube dilution method; assay type: functional; procedure, shortened: as §7
[23] = Growth inhibition of DLA cells at 125 ug/mL after 3 hrs; assay type: functional; conditions: Mus musculus; procedure, shortened: as §4
Bacillus subtilis [24] = test: Antibacterial activity against Bacillus subtilis NCIM 2063 after 18 hrs by tube dilution method; assay type: functional; conditions: NCIM 2063, 18 h; procedure, shortened: as §3
[25] = Growth inhibition of EAC cells after 3 hrs; assay type: functional; conditions: Mus musculus, Ehrlich; procedure, shortened: as §4
[26] = Growth inhibition of DLA cells at 250 ug/mL after 3 hrs; assay type: functional; conditions: Mus musculus; procedure, shortened: as §4
Candida albicans [27] = test: Antifungal activity against Candida albicans MUCC 29 after 48 hrs by disc diffusion method; assay type: functional; procedure, shortened: as §6
[28] = Growth inhibition of EAC cells at 250 ug/mL after 3 hrs; assay type: functional; conditions: Mus musculus, Ehrlich; procedure, shortened: as §4
Eudrilus [29] = test: Anthelmintic activity against Eudrilus sp. assessed as mean death time; assay type: functional; procedure, shortened: as §5
[30] = Growth inhibition of DLA cells at 500 ug/mL after 3 hrs; assay type: functional; conditions: Mus musculus; procedure, shortened: as §4
[31] = Anthelmintic activity against Megascoplex konkanensis ICARBC 211 assessed as mean death time; assay type: functional; procedure, shortened: as §2
Trichophyton benhamiae [32] = test: Antifungal activity against Trichophyton mentagrophytes MUCC 665 after 48 hrs by disc diffusion method; assay type: functional, Arthroderma benhamiae; procedure, shortened: as §6

SMILES | inhibition zone (IZ) (Staphylococcus aureus [1]) | Time (Pontoscolex corethrurus [2]) | MIC (Staphylococcus aureus [3]) | MIC (Escherichia coli [4]) | inhibition at 31.25 µg/mL [5] | CC50 [6] | MIC (Pseudomonas aeruginosa [7]) | inhibition zone (IZ) (Bacillus subtilis [8]) | Time (Pontoscolex corethrurus [9]) | Time (Eudrilus [10]) | inhibition zone (IZ) (Microsporum audouinii [11]) | inhibition zone (IZ) (Aspergillus niger) | inhibition at 62.5 µg/mL [12] | inhibition zone (IZ) (Escherichia coli [13]) | TIME [14] | inhibition at 500 µg/mL [15] | inhibition at 31.25 µg/mL [16] | inhibition at 62.5 µg/mL [17] | inhibition zone (IZ) (Pseudomonas aeruginosa [18]) | MIC (Microsporum audouinii [19]) | further results
Cc1cc2nc(-c3ccc(C(=O)N[C@@H](Cc4cnc[nH]4)C(=O)N[C@@H](Cc4ccc(O)cc4)C(=O)O)cc3)[nH]c2cc1C | 11 mm | 17.47 min | 12.5 mg/L (≈ 22.1 µM) | 25 mg/L (≈ 44.1 µM) | 13.2% | > 883 µM | 12.5 mg/L (≈ 22.1 µM) | 13 mm | 29.02 min | 13.44 min | 10 mm | 17 mm | 3.57% | 17 mm | 0.226 h | 10.7% | 3.57% | 10.5% | 23 mm | 25 mg/L (≈ 44.1 µM) | inhibition at 125 µg/mL [20]: 7.14%; MIC (Trichophyton benhamiae [21]): 6 mg/L (≈ 10.6 µM); MIC (Candida albicans [22]): 12.5 mg/L (≈ 22.1 µM); inhibition at 125 µg/mL [23]: 21%; MIC (Bacillus subtilis [24]): 6 mg/L (≈ 10.6 µM); CC50 [25]: > 883 µM; inhibition at 250 µg/mL [26]: 18.4%; inhibition zone (IZ) (Candida albicans [27]): 17 mm; inhibition at 250 µg/mL [28]: 7.14%; Time (Eudrilus [29]): 23.08 min; inhibition at 500 µg/mL [30]: 26.3%; TIME [31]: 0.37 h; inhibition zone (IZ) (Trichophyton benhamiae [32]): 16 mm
COC(=O)CNC(=O)[C@H](CC(C)C)NC(=O)[C@@H]1CCCN1C(=O)[C@H](Cc1cnc[nH]1)NC(=O)c1cc(-c2nc3ccc([N+](=O)[O-])cc3[nH]2)ccc1O (X2-HPLG-OMe) | 10 mm | 13.76 min | 12.5 mg/L (≈ 17.4 µM) | 12.5 mg/L (≈ 17.4 µM) | 28.7% | > 697 µM | 6 mg/L (≈ 8.36 µM) | 14 mm | 21.72 min | 11.23 min | 12 mm | 17 mm | 7.14% | 14 mm | 0.188 h | 28.7% | 3.57% | 15.8% | 24 mm | 6 mg/L (≈ 8.36 µM) | inhibition at 125 µg/mL [20]: 10.7%; MIC (Trichophyton benhamiae [21]): 6 mg/L (≈ 8.36 µM); MIC (Candida albicans [22]): 6 mg/L (≈ 8.36 µM); inhibition at 125 µg/mL [23]: 23.7%; MIC (Bacillus subtilis [24]): 6 mg/L (≈ 8.36 µM); CC50 [25]: > 697 µM; inhibition at 250 µg/mL [26]: 31.6%; inhibition zone (IZ) (Candida albicans [27]): 20 mm; inhibition at 250 µg/mL [28]: 21.4%; Time (Eudrilus [29]): 20.33 min; inhibition at 500 µg/mL [30]: 39.5%; TIME [31]: 0.334 h; inhibition zone (IZ) (Trichophyton benhamiae [32]): 15 mm
CC(C)[C@H](NC(=O)c1cc(-c2nc3ccc([N+](=O)[O-])cc3[nH]2)ccc1O)C(=O)N[C@@H](Cc1ccccc1)C(=O)N[C@@H](Cc1cnc[nH]1)C(=O)O | 11 mm | 11.87 min | 12.5 mg/L (≈ 18.3 µM) | 12.5 mg/L (≈ 18.3 µM) | 10.5% | > 718 µM | 12.5 mg/L (≈ 18.3 µM) | 13 mm | 22.79 min | 11.55 min | 12 mm | 19 mm | 3.57% | 16 mm | 0.174 h | 10.7% | 3.57% | 21% | 24 mm | 12.5 mg/L (≈ 18.3 µM) | inhibition at 125 µg/mL [20]: 7.14%; MIC (Trichophyton benhamiae [21]): 6 mg/L (≈ 8.79 µM); MIC (Candida albicans [22]): 6 mg/L (≈ 8.79 µM); inhibition at 125 µg/mL [23]: 26.3%; MIC (Bacillus subtilis [24]): 6 mg/L (≈ 8.79 µM); CC50 [25]: > 718 µM; inhibition at 250 µg/mL [26]: 28.9%; inhibition zone (IZ) (Candida albicans [27]): 19 mm; inhibition at 250 µg/mL [28]: 7.14%; Time (Eudrilus [29]): 21.72 min; inhibition at 500 µg/mL [30]: 42.1%; TIME [31]: 0.326 h; inhibition zone (IZ) (Trichophyton benhamiae [32]): 13 mm
